In brackets after ≈: the same amount, converted by molar mass.

Data on three compounds can be found in ChEMBL document CHEMBL1240415, “Design, synthesis and antimicrobial activities of some new quinoline derivatives carrying 1,2,3-triazole moiety” (2010).

In the first assay the test system is Aspergillus fumigatus. The assay can be described thus: Antifungal activity against Aspergillus fumigatus NCIM 902 after 3 to 4 days by serial plate dilution method. In kind it is functional.
Conditions: not given
The method in brief: (§1)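 Sabouraud agar made from peptone, glucose and agar in water, pH 5.7. Fungal spores suspended in normal saline and used to lawn the plates, which were dried 1 h at 37 °C. Wells punched and compounds added in DMSO, with a DMSO solvent control. Triplicate plates held at 37 °C for 3–4 days. Read-out is inhibition zone diameter.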
Take `COc1ccc2nc(C)cc(-n3cc(CN4CCN(c5ccc(C)cc5)CC4)nn3)c2c1`: the “diameter of the inhibition zone (DIZ)” value was found to be 10 mm.
Take `COc1ccc(N2CCN(Cc3cn(-c4cc(C)nc5ccc(OC)cc45)nn3)CC2)c(C)c1`: the “diameter of the inhibition zone (DIZ)” value is given as 16 mm.
In the case of `COc1ccc2nc(C)cc(-n3cc(CN(C)CCN(C)C)nn3)c2c1`, the “diameter of the inhibition zone (DIZ)” value was found to be 14 mm.

The same assay, now with this note: Aspergillus fumigatus, NCIM 902.
Compound `COc1ccc2nc(C)cc(-n3cc(CN4CCN(c5ccc(C)cc5)CC4)nn3)c2c1` displayed a minimal inhibitory concentration (MIC) of 12.5 µg/mL (≈ 29.2 µM).
On to `COc1ccc(N2CCN(Cc3cn(-c4cc(C)nc5ccc(OC)cc45)nn3)CC2)c(C)c1`, for which the minimum inhibitory concentration (MIC) is 6.25 µg/mL (≈ 13.6 µM).
The compound `COc1ccc2nc(C)cc(-n3cc(CN(C)CCN(C)C)nn3)c2c1` showed an MIC of 6.25 µg/mL (≈ 17.6 µM).

Another assay deals with Streptococcus pyogenes. Briefly: Antibacterial activity against Streptococcus pyogenes after 3 to 4 days by serial plate dilution method. In kind it is functional.
Conditions: not given
In short, it runs like this: (§2)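 Serial dilutions in Mueller-Hinton broth in tubes, pH adjusted to 5.0 with phosphate buffer. Inoculated with a standardized bacterial suspension and incubated 16–18 h at 37 °C. MIC is the lowest concentration with no visible growth, tested over 6.25–100 µg/mL. Zones come from an agar well diffusion assay: compounds in DMSO are added to wells in seeded agar, DMSO control, triplicate plates, 37 °C for 3–4 days, inhibition zone diameter in mm.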
Consider `COc1ccc2nc(C)cc(-n3cc(CN4CCN(c5ccc(C)cc5)CC4)nn3)c2c1`, for which the “diameter of the inhibition zone (DIZ)” value was less than 10 mm.
Same read-out and setting: the same measure for `COc1ccc(N2CCN(Cc3cn(-c4cc(C)nc5ccc(OC)cc45)nn3)CC2)c(C)c1`: 16 mm; for `COc1ccc2nc(C)cc(-n3cc(CN(C)CCN(C)C)nn3)c2c1`: 16 mm.

Staying with this assay, now noted: Streptococcus pyogenes.
As for `COc1ccc2nc(C)cc(-n3cc(CN4CCN(c5ccc(C)cc5)CC4)nn3)c2c1`, the MIC was found to be 50 µg/mL (≈ 117 µM).
Take `COc1ccc(N2CCN(Cc3cn(-c4cc(C)nc5ccc(OC)cc45)nn3)CC2)c(C)c1`: the MIC was found to be 6.25 µg/mL (≈ 13.6 µM).
The compound `COc1ccc2nc(C)cc(-n3cc(CN(C)CCN(C)C)nn3)c2c1` came in with an MIC of 6.25 µg/mL (≈ 17.6 µM).

For another assay, the system named is Klebsiella pneumoniae. Briefly: Antibacterial activity against recultured Klebsiella pneumoniae after 3 to 4 days by serial plate dilution method.
Conditions: not given
In kind it is functional. In short, it runs like this:
as §2
For the compound `COc1ccc2nc(C)cc(-n3cc(CN4CCN(c5ccc(C)cc5)CC4)nn3)c2c1`, the “diameter of the inhibition zone (DIZ)” value is reported as less than 10 mm.
As for `COc1ccc(N2CCN(Cc3cn(-c4cc(C)nc5ccc(OC)cc45)nn3)CC2)c(C)c1`, the “diameter of the inhibition zone (DIZ)” value is 16 mm.
`COc1ccc2nc(C)cc(-n3cc(CN(C)CCN(C)C)nn3)c2c1`: the “diameter of the inhibition zone (DIZ)” value turned out to be 14 mm.

The same assay, now with this note: Klebsiella pneumoniae.
Turning to `COc1ccc2nc(C)cc(-n3cc(CN4CCN(c5ccc(C)cc5)CC4)nn3)c2c1`, inhibition of growth (MIC) required 50 µg/mL (≈ 117 µM).
The compound `COc1ccc(N2CCN(Cc3cn(-c4cc(C)nc5ccc(OC)cc45)nn3)CC2)c(C)c1` came in with an MIC of 6.25 µg/mL (≈ 13.6 µM).
Compound `COc1ccc2nc(C)cc(-n3cc(CN(C)CCN(C)C)nn3)c2c1` returned an MIC of 6.25 µg/mL (≈ 17.6 µM).

In a further assay the test system is Trichophyton mentagrophytes. Briefly: Antifungal activity against recultured Trichophyton mentagrophytes after 3 to 4 days by serial plate dilution method. In kind it is functional.
Conditions: not given
The method in brief:
as §1
Consider `COc1ccc2nc(C)cc(-n3cc(CN4CCN(c5ccc(C)cc5)CC4)nn3)c2c1`, for which the “diameter of the inhibition zone (DIZ)” value is 12 mm.
On to `COc1ccc(N2CCN(Cc3cn(-c4cc(C)nc5ccc(OC)cc45)nn3)CC2)c(C)c1`, for which the “diameter of the inhibition zone (DIZ)” value was 14 mm.
As for `COc1ccc2nc(C)cc(-n3cc(CN(C)CCN(C)C)nn3)c2c1`, the “diameter of the inhibition zone (DIZ)” value amounted to 14 mm.

The assay is the same for the next values; noted with them: Trichophyton mentagrophytes.
In turn, `COc1ccc2nc(C)cc(-n3cc(CN4CCN(c5ccc(C)cc5)CC4)nn3)c2c1` registered an MIC of 12.5 µg/mL (≈ 29.2 µM).
With `COc1ccc(N2CCN(Cc3cn(-c4cc(C)nc5ccc(OC)cc45)nn3)CC2)c(C)c1`, the MIC worked out at 6.25 µg/mL (≈ 13.6 µM).
Still for that read-out and setting: then `COc1ccc2nc(C)cc(-n3cc(CN(C)CCN(C)C)nn3)c2c1`, with 6.25 µg/mL (≈ 17.6 µM).

For the next assay, the system named is Aspergillus flavus. Briefly: Antifungal activity against Aspergillus flavus NCIM 524 after 3 to 4 days by serial plate dilution method. In kind it is functional.
Conditions: not given
The method in brief: as §1
As to `COc1ccc2nc(C)cc(-n3cc(CN4CCN(c5ccc(C)cc5)CC4)nn3)c2c1`, the “diameter of the inhibition zone (DIZ)” value is on record as 12 mm.
As to `COc1ccc(N2CCN(Cc3cn(-c4cc(C)nc5ccc(OC)cc45)nn3)CC2)c(C)c1`, the “diameter of the inhibition zone (DIZ)” value amounted to 14 mm.
In the case of `COc1ccc2nc(C)cc(-n3cc(CN(C)CCN(C)C)nn3)c2c1`, the “diameter of the inhibition zone (DIZ)” value is reported as 16 mm.

The same assay, now with this note: Aspergillus flavus, NCIM 524.
Compound `COc1ccc2nc(C)cc(-n3cc(CN4CCN(c5ccc(C)cc5)CC4)nn3)c2c1` displayed an MIC of 12.5 µg/mL (≈ 29.2 µM).
On to `COc1ccc(N2CCN(Cc3cn(-c4cc(C)nc5ccc(OC)cc45)nn3)CC2)c(C)c1`, for which the lowest concentration to inhibit growth (MIC) was 6.25 µg/mL (≈ 13.6 µM).
On the same count and under the same terms, the same measure for `COc1ccc2nc(C)cc(-n3cc(CN(C)CCN(C)C)nn3)c2c1`: 6.25 µg/mL (≈ 17.6 µM).

Another assay relates to Talaromyces marneffei. Briefly: Antifungal activity against recultured Penicillium marneffei after 3 to 4 days by serial plate dilution method.
Conditions: not given
In kind it is functional. The method in brief: as §1
As to `COc1ccc2nc(C)cc(-n3cc(CN4CCN(c5ccc(C)cc5)CC4)nn3)c2c1`, the “diameter of the inhibition zone (DIZ)” value was less than 10 mm.
As to `COc1ccc(N2CCN(Cc3cn(-c4cc(C)nc5ccc(OC)cc45)nn3)CC2)c(C)c1`, the “diameter of the inhibition zone (DIZ)” value is listed as 14 mm.
On to `COc1ccc2nc(C)cc(-n3cc(CN(C)CCN(C)C)nn3)c2c1`, for which the “diameter of the inhibition zone (DIZ)” value came to 16 mm.

Still in this assay, the particulars now being: Talaromyces marneffei.
`COc1ccc2nc(C)cc(-n3cc(CN4CCN(c5ccc(C)cc5)CC4)nn3)c2c1` came in with a minimum inhibitory concentration (MIC) of 25 µg/mL (≈ 58.3 µM).
The same measure, in the same setting: then `COc1ccc(N2CCN(Cc3cn(-c4cc(C)nc5ccc(OC)cc45)nn3)CC2)c(C)c1`, with 6.25 µg/mL (≈ 13.6 µM); and `COc1ccc2nc(C)cc(-n3cc(CN(C)CCN(C)C)nn3)c2c1`, with 6.25 µg/mL (≈ 17.6 µM).

For the next assay, the system named is Escherichia coli. The assay can be described thus: Antibacterial activity against Escherichia coli ATTC 25922 after 3 to 4 days by serial plate dilution method. In kind it is functional.
Conditions: not given
In short, it runs like this: as §2
As for `COc1ccc2nc(C)cc(-n3cc(CN4CCN(c5ccc(C)cc5)CC4)nn3)c2c1`, the “diameter of the inhibition zone (DIZ)” value is listed as less than 10 mm.
Turning to `COc1ccc(N2CCN(Cc3cn(-c4cc(C)nc5ccc(OC)cc45)nn3)CC2)c(C)c1`, the “diameter of the inhibition zone (DIZ)” value is 14 mm.
With `COc1ccc2nc(C)cc(-n3cc(CN(C)CCN(C)C)nn3)c2c1`, the “diameter of the inhibition zone (DIZ)” value was 14 mm.

Still in this assay, the particulars now being: Escherichia coli, ATTC 25922.
In turn, `COc1ccc2nc(C)cc(-n3cc(CN4CCN(c5ccc(C)cc5)CC4)nn3)c2c1` displayed an MIC of 50 µg/mL (≈ 117 µM).
In the case of `COc1ccc(N2CCN(Cc3cn(-c4cc(C)nc5ccc(OC)cc45)nn3)CC2)c(C)c1`, the MIC amounted to 12.5 µg/mL (≈ 27.3 µM).
Take `COc1ccc2nc(C)cc(-n3cc(CN(C)CCN(C)C)nn3)c2c1`: the lowest concentration to inhibit growth (MIC) was 6.25 µg/mL (≈ 17.6 µM).

For a further assay, the system named is Staphylococcus aureus. Briefly: Antibacterial activity against Staphylococcus aureus ATTC 25923 after 3 to 4 days by serial plate dilution method. In kind it is functional.
Conditions: not given
The method in brief: as §2
For the compound `COc1ccc2nc(C)cc(-n3cc(CN4CCN(c5ccc(C)cc5)CC4)nn3)c2c1`, the “diameter of the inhibition zone (DIZ)” value is recorded as less than 10 mm.
The same measure, in the same setting: then `COc1ccc(N2CCN(Cc3cn(-c4cc(C)nc5ccc(OC)cc45)nn3)CC2)c(C)c1`, with 14 mm; and `COc1ccc2nc(C)cc(-n3cc(CN(C)CCN(C)C)nn3)c2c1`, with 14 mm.

Staying with this assay, now noted: Staphylococcus aureus, ATTC 25923.
In turn, `COc1ccc2nc(C)cc(-n3cc(CN4CCN(c5ccc(C)cc5)CC4)nn3)c2c1` yielded a minimal inhibitory concentration (MIC) of 50 µg/mL (≈ 117 µM).
Still for that read-out and setting: the same measure for `COc1ccc(N2CCN(Cc3cn(-c4cc(C)nc5ccc(OC)cc45)nn3)CC2)c(C)c1`: 12.5 µg/mL (≈ 27.3 µM); for `COc1ccc2nc(C)cc(-n3cc(CN(C)CCN(C)C)nn3)c2c1`: 6.25 µg/mL (≈ 17.6 µM).

The subject of a further assay is Pseudomonas aeruginosa. The assay can be described thus: Antibacterial activity against Pseudomonas aeruginosa ATCC 27853 after 3 to 4 days by serial plate dilution method. In kind it is functional.
Conditions: not given
In short, it runs like this:
as §2
For `COc1ccc2nc(C)cc(-n3cc(CN4CCN(c5ccc(C)cc5)CC4)nn3)c2c1`, the “diameter of the inhibition zone (DIZ)” value was less than 10 mm.
With `COc1ccc(N2CCN(Cc3cn(-c4cc(C)nc5ccc(OC)cc45)nn3)CC2)c(C)c1`, the “diameter of the inhibition zone (DIZ)” value came to 10 mm.
`COc1ccc2nc(C)cc(-n3cc(CN(C)CCN(C)C)nn3)c2c1`: the “diameter of the inhibition zone (DIZ)” value stood at 14 mm.

Staying with this assay, now noted: Pseudomonas aeruginosa, ATCC 27853.
As for `COc1ccc2nc(C)cc(-n3cc(CN4CCN(c5ccc(C)cc5)CC4)nn3)c2c1`, 50 µg/mL (≈ 117 µM) was the least that counted as inhibitory (MIC).
`COc1ccc(N2CCN(Cc3cn(-c4cc(C)nc5ccc(OC)cc45)nn3)CC2)c(C)c1` came in with an MIC of 12.5 µg/mL (≈ 27.3 µM).
`COc1ccc2nc(C)cc(-n3cc(CN(C)CCN(C)C)nn3)c2c1`: the MIC was determined as 6.25 µg/mL (≈ 17.6 µM).

In the next assay the test system is Candida albicans. Briefly: Antifungal activity against Candida albicans after 3 to 4 days by serial plate dilution method. In kind it is functional.
Conditions: not given
The method in brief:
as §1
Regarding `COc1ccc2nc(C)cc(-n3cc(CN4CCN(c5ccc(C)cc5)CC4)nn3)c2c1`, the “diameter of the inhibition zone (DIZ)” value is listed as 12 mm.
Same read-out and setting: the same measure for `COc1ccc(N2CCN(Cc3cn(-c4cc(C)nc5ccc(OC)cc45)nn3)CC2)c(C)c1`: 10 mm; for `COc1ccc2nc(C)cc(-n3cc(CN(C)CCN(C)C)nn3)c2c1`: 12 mm.

Staying with this assay, now noted: Candida albicans.
Turning to `COc1ccc2nc(C)cc(-n3cc(CN4CCN(c5ccc(C)cc5)CC4)nn3)c2c1`, the lowest concentration to inhibit growth (MIC) was 12.5 µg/mL (≈ 29.2 µM).
On to `COc1ccc(N2CCN(Cc3cn(-c4cc(C)nc5ccc(OC)cc45)nn3)CC2)c(C)c1`, for which inhibition of growth (MIC) required 6.25 µg/mL (≈ 13.6 µM).
For the compound `COc1ccc2nc(C)cc(-n3cc(CN(C)CCN(C)C)nn3)c2c1`, the MIC amounted to 6.25 µg/mL (≈ 17.6 µM).
